Sampled rows, rich in hits. Any-hit rate of the full collection: about 1.7%.
JMJD2C inh: inhibitors of GASC-1 histone demethylase, primary screen, biochemical, fluorescence, DELFIA europium; Lysine-specific demethylase 4C (Homo sapiens), Q9H3R0; GST-JMJD2C(1-420) H3K9me3 demethylation; inhibition, % at 2.35 µM; 330,000 tested, 0.069% active;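 active = more than half of a compound's replicate wells show inhibition beyond 50%, single wells judged on their own value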;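 note: signal counts dimethyl H3K9 product captured on neutravidin plate; 0% = median of DMSO wells and 100% = 0.3 times that DMSO median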
HTR2A ag: mouse Htr2a agonists via beta-arrestin recruitment, primary screen, cell-based, luminescence | 5-hydroxytryptamine receptor 2A (Mus musculus), P35363 | CHO-K1 mHTR2A beta-arrestin complementation; percent of 30 µM serotonin response | activation, % at 7.6 µM | 360,000 tested, 0.66% active | AID 624169, 2012;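 active = activation above a run cutoff, the mean activation of all tested compounds plus 3 SD, cut at about 14% in these data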;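 note: 0% = plate median of compound wells and 100% = 30 µM serotonin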
PP5 primary: PP5 phosphatase inhibitors, primary screen, biochemical, fluorescence; purified PP5c, OMFP substrate fluorescence; inhibition, % at 6.7 µM; 320,000 tested, 0.18% active; AID 1987, 2009;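 active = inhibition above the campaign's mean inhibition across all tested compounds plus 3 SD, cut at about 9.5% in these data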;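 note: 0% = DMSO only and 100% = 100 µM cantharidin control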
T cell modulator: modulators of CD8 T cell-vesicle binding, primary screen, mouse 2C CD8+ T cells, flow cytometry; 2C CD8+ T cell-vesicle binding; active compounds read low; response (vesicle binding), % at 7 µM; 330,000 tested, 0.068% active; AID 2052, 2009;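 active = response, share of CD8 T cells binding vesicles, and their 90th percentile fluorescence all below set limits, cut at about 80% in these data, passing the limit was not always enough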;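 note: values below 100% mean blocked vesicle binding to the CD8+ T cells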
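Assay system – 2C mouse CD8+ T cells · Also added – QL9-loaded Drosophila micro-vesicles · Timing – Cell–vesicle co-incubation 1.5 h at 37 °C, staining 20 min on ice · Signal – flow cytometry of vesicle-bound cells · Measure – percent CD8+ FL2 mean versus row control · Controls – Peptide-free naked vesicles (low) and QL9 vesicles with 0.7% DMSO vehicle (high)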
PP1 inh: PP1-alpha phosphatase inhibitors, primary screen, counter-screen for PP5 inhibitor project, biochemical, fluorescence, OMFP substrate, single point; Serine/threonine-protein phosphatase PP1-alpha catalytic subunit (Homo sapiens), P62136; purified PP1alpha; 320,000 tested, 0.9% active; AID 2235, 2010; inhibition, % at 6.7 µM;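 active = inhibition above the mean inhibition of all tested compounds plus 3 SD, computed separately for each screening campaign, cut at about 15% in these data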
Target sequence (P62136 whole entry, looked up): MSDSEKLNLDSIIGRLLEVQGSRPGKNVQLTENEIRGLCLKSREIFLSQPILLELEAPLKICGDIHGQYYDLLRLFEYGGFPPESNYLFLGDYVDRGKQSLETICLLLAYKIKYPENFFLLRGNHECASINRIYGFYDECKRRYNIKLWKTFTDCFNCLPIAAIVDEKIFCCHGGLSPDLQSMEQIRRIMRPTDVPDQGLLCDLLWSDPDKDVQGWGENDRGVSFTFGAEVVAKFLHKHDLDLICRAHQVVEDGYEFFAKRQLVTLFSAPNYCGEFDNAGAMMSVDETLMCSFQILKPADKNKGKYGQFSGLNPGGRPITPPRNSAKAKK
MOR ag counter: OPRM1 agonists via beta-arrestin recruitment, confirmation, counter-screen for mouse HTR2A agonist project, cell-based, luminescence, single concentration; shares compounds with HTR2A ag; U2OS OPRM1 beta-arrestin PathHunter; DMSO 0%, DAMGO 9.3 µM 100%; activation, % at 9.3 µM; 2,300 tested, 5.3% active;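 active = mean activation above the mean of DMSO-only wells plus 3 SD, cut at about 0.5% in these data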
m5-HT2A ag conf: mouse HTR2A agonists, beta-arrestin recruitment, confirmation, cell-based, luminescence, CHO-K1 PathHunter, triplicate. activation, % at 7.6 µM. DMSO 0%, 30 µM serotonin 100%. 2,300 tested, 19% active. shares compounds with HTR2A ag;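 active = mean activation across triplicates above the hit threshold derived in the original primary screen, cut at about 15% in these data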
Active calls of the source: *; nt = no result given.

SMILES	JMJD2C inh	HTR2A ag	PP5 primary	T cell modulator	PP1 inh	MOR ag counter	m5-HT2A ag conf
Cc1cccc(-n2cnc3cc(C(=O)N4CCc5ccccc54)ccc32)c1	62	4	2	209	-6	nt	nt
CCCOc1ccc(CN(C)c2ncnc(N)n2)cc1	6	-3	2	314	2	nt	nt
O=C(Nc1ccccc1Cl)c1ccccc1CC(O)(c1ccccc1)c1ccccc1	nt	21*	nt	nt	nt	0	-4
Cc1cccc(NC(=O)c2cc3c(=O)n4ccccc4nc3n(CC(C)C)c2=N)c1	6	15*	1	267	3	0	2
CCCN(CCC)CCNC(=O)c1cc2c(-c3ccc(Cl)cc3)nn(C)c2s1	-9	30*	-2	251	8	0	51*
COc1cccc(NC(=O)c2ccc(CN3CCN(c4ccccc4)CC3)cc2)c1	-15	33*	3	413	8	0	60*
Cc1ccccc1-c1cc2nc(C)c(Cl)c(=O)n2[nH]1	-18	5	1	259	-1	nt	nt
O=S(=O)(N1CCCCC1)N1CCCN(S(=O)(=O)N2CCCCC2)CC1	-45	15*	3	244	1	-1	-3
CCC1=C(OC(=O)N(CC)CC)N2C(=O)OC(=NCC3CC3)[C@]2(Cc2ccccc2)[C@H]2C1=CC[C@H]1C(=O)N(CC)C(=O)[C@H]12	0	18*	1	312	-2	0.9*	4
CCOc1ccc(Br)cc1C(=S)N1CCCC1	-31	4	2	217	1	nt	nt
CCC/C(O)=C1\C(=O)CCCC1=NCCc1ccc(OCC)c(OCC)c1	-11	15*	0	233	-2	-1	-3
CCOC(=O)N1CCN(C(=O)C[C@@H]2C[C@@]3(C(=O)OCC)CCCC=C3N(Cc3ccc(Cl)cc3Cl)C2=O)CC1	nt	1	nt	nt	nt	nt	nt
O=S(=O)(NOCc1ccc(Cl)cc1)c1ccc(Cl)cc1	-4	15*	4	423	3	0	-3
CCc1nc2ccc(C(=O)Nc3ccc(NC(C)=O)cc3)cn2c1N(C)CCCc1ccccc1	nt	-2	nt	nt	nt	nt	nt
CCOC(=O)c1nn(-c2ccccc2)c2nc(-c3ccc(OC)cc3)c(C#N)c(=O)n12	nt	19*	2	266	7	0.6*	8
O=C(CSCc1c(Cl)cccc1Cl)Nc1ccc2c(c1)OCCO2	-1	0	4	335	4	nt	nt
CCOc1ccccc1N1CCN(Cc2ccc(Br)s2)CC1	3	48*	2	727	2	0	26*
CC(C)(C)N(Cc1ccccc1)C(=O)COC(=O)CCN1C(=O)C2CC=CCC2C1=O (configuration not stated)	nt	15*	nt	nt	nt	-1	-2
O=C(COC(=O)c1cccc(F)c1)NC(=O)NCc1ccccc1	4	-4	nt	316	nt	nt	nt
COC(=O)[C@H](Cc1ccccc1)NC(=O)Cn1cnc2c(OCc3ccccc3)ncnc21	0	1	nt	200	nt	nt	nt
COc1cc(/C=N\Nc2cc(=O)n(C)c(=O)n2C)ccc1O	-11	-1	2	470	1	nt	nt
CCOC(=O)c1cc(-c2ccccc2)sc1NC(=O)C(C)C	-6	1	2	288	-3	nt	nt
O=C(NCc1ccccc1)C1C(c2ccccc2)=Nc2ccccc2N1C(=O)c1cnccn1 (configuration not stated)	nt	14*	nt	nt	nt	-1	0
Cc1ccc(NC(=O)c2ccc(OC(=O)c3ccco3)cc2)cc1	8	18*	-1	290	8	0	2
